According to ChEMBL document CHEMBL3792346, “Thiazolino 2-Pyridone Amide Inhibitors of Chlamydia trachomatis Infectivity” (J Med Chem, 2016):
One block for each compound: values may come before it.

Key:
Chlamydia trachomatis [1] = assay: Drug uptake in Chlamydia trachomatis serovar LGV-L2 inclusion infected in human HeLa cells at 1 uM after 48 hrs by laser confocal microscopy; format: ADME, organism-based
How it was run: (§1)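 HeLa on coverslips infected with LGV-L2 at MOI 0.5 in HBSS; after 60 min, fresh medium with fluorescent compound or BODIPY control (1 µM) added, left to 48 hpi; PBS-washed, 4% paraformaldehyde fixed, Triton-permeabilized, BSA-blocked, anti-MOMP/rhodamine stained; confocal imaging, 60× oil, Z-stack projections; ≥2 independent experiments.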

Chlamydia trachomatis [2] = assay: Drug uptake in Chlamydia trachomatis serovar LGV-L2 inclusion infected in human HeLa cells at 1 uM coadministered with 8-Cyclopropyl-7-(naphthalen 1-ylmethyl)-5-oxo-N-(3-methylphenyl)-2,3-dihydro-5H-[1,3]thiazolo[3,2-a]pyridine-3-carboxamide after 48 hrs by laser confocal microscopy; format: ADME, organism-based
How it was run: (§2)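 Infected HeLa (LGV-L2, MOI 0.5) given 1 µM fluorescent analogue alone or with equimolar competitor, added together directly after infection and kept to end; fixed, anti-MOMP stained, confocal imaged with identical settings; fluorescence per inclusion divided by inclusion area in >40 inclusions; two-tailed t-test; ≥2 independent experiments.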

Chlamydia trachomatis [3] = assay: Antimicrobial activity against Chlamydia trachomatis serovar LGV-L2 infected in human HeLa cells at 2.5 uM after 48 hrs; format: functional
How it was run: (§3)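 HeLa cells infected with LGV-L2 at MOI 0.1-0.5; compounds added at 1 hpi, tested at 2.5 µM then 5 or 10 µM or 1, 0.5, 0.25, 0.1 µM; after ~48 h, osmotic lysis, SPG restored, 10-fold dilutions reinfect fresh HeLa; IFUs counted by automated imaging versus DMSO; Reinfect95 = lowest concentration consistently giving 95% IFU reduction; ≥2 experiments in triplicate.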

Chlamydia trachomatis [4] = assay: Drug uptake in Chlamydia trachomatis serovar LGV-L2 inclusion infected in human HeLa cells at 1 uM coadministered with 6-Amino-8-cyclopropyl-7-(naphthalen-1-ylmethyl)-5-oxo-N-phenyl-2,3-dihydro-5H-[1,3]thiazolo[3,2-a]pyridine 3-carboxamide after 48 hrs by laser confocal microscopy; format: ADME, organism-based; how it was run: as §2
HeLa = assay: Drug uptake in human HeLa cells infected with Chlamydia trachomatis serovar LGV-L2 at 1 uM after 48 hrs by laser confocal microscopy; format: ADME, cell-based; how it was run: as §1
Chlamydia trachomatis [5] = assay: Antimicrobial activity against Chlamydia trachomatis serovar LGV-L2 infected in human HeLa cells assessed as concentration require to reduce relative inclusion forming units by 95% after 48 hrs; format: functional; how it was run: as §3
[6] = Cytotoxicity against human HeLa cells assessed as cell viability at 10 uM after 48 hrs by resazurin assay relative to control; format: cell-based; details: read-out: Activity
How it was run: (§4)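 Uninfected HeLa seeded in RPMI, next day switched to colorless DMEM with 10% FBS, 2 mM glutamine; compounds added in triplicate, 48 h at 37 °C; resazurin added, 3 h at 37 °C dark; fluorescence ex 535/em 595 nm; cell-free wells with compound check direct resazurin reduction; mean of three experiments in triplicate, SD over nine replicates.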

Chlamydia trachomatis [7] = assay: Antimicrobial activity against Chlamydia trachomatis serovar LGV-L2 infected in human HeLa cells assessed as decrease in relative inclusion forming units measured 44 to 48 hrs post infection by DAPI staining-based assay; format: functional, organism-based
How it was run: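 HeLa229 cells infected with serovar LGV-L2 at MOI 0.3; compounds in DMSO added at 1 hpi as 8-step halving dilutions from 2 to 0.0156 µM; after 44-48 h, osmotic lysis with cold water, SPG restored, lysate 10-fold serially diluted onto fresh HeLa; after 44-48 h, methanol-fixed, anti-Chlamydia/FITC stained, IFUs counted by automated scanner relative to DMSO; EC50 by nonlinear regression, ≥3 independent experiments.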

Chlamydia trachomatis [8] = assay: Antimicrobial activity against Chlamydia trachomatis serovar D infected in human HeLa cells assessed as decrease in relative inclusion forming units measured 44 to 48 hrs post infection by DAPI staining-based assay; format: functional, organism-based
[9] = Cytotoxicity against human HeLa cells assessed as cell viability at 25 uM after 48 hrs by resazurin assay relative to control; format: cell-based; details: read-out: Activity; how it was run: as §4
Escherichia coli = assay: Effect on growth of Escherichia coli MW100 at 50 uM incubated for 8 hrs measured every hour during incubation; format: organism-based; details: in vivo
How it was run: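 E. coli MW100 overnight LB cultures at 37 °C diluted to OD600 0.05 in LB with DMSO or 50 µM compound; grown 8 h with OD600 read hourly and visual inspection; triplicate.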

[10] = Effect on growth of Lactobacillus crispatus CCUG 27076A at 50 uM after 48 hrs
How it was run: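 L. crispatus CCUG 27076A in MRS broth at 37 °C, 5% CO2; overnight culture diluted 1:20 and grown 48 h with 50 µM compound or 1% DMSO.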

Candida albicans = assay: Effect on growth of Candida albicans SC314 at 50 uM measured every 2 hrs by microscopy; format: organism-based; details: in vivo
How it was run: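 C. albicans SC314 grown overnight at 30 °C, diluted to OD600 0.05, grown to OD600 0.2, then compound added at 10 and 50 µM and grown to saturation; sampled every 2 h for microscopic yeast:hyphal ratio.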

[11] = 1-octanol-potassium phosphate buffer distribution co-efficient, log D of the compound incubated overnight at pH 7.4 by shake-flask method
[12] = Dissociation constant, pKa of the compound by UV-visible spectrophotometry; format: physicochemical
How it was run: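 Spectrophotometric titration: 2–5 µL of 10 mM DMSO stock in phosphate buffer with 20-50% (wt/wt) methanol cosolvent and ISA water; titrated pH 2-12 high to low under argon at 25 ± 1 °C, UV–vis spectra by D-PAS; electrode blank-calibrated pH 1.8-12.0 each run; precipitation monitored at 500 nm.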

[13] = 1-octanol-potassium phosphate buffer partition co-efficient, log P of the compound incubated overnight by shake-flask method; format: physicochemical
How it was run: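 Miniaturized shake-flask: 1-octanol pre-saturated with 0.1 M potassium phosphate pH 7.4 and buffer pre-saturated with octanol mixed 1:3 and 1:6; compound added from 10 mM DMSO stock; rotated overnight at rt, centrifuged 3500 rpm 30 min; each phase diluted in 60% acetonitrile with warfarin internal standard, quantified by UHPLC-MS/MS against 1-1000 nM external curve; ketoconazole control.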

Chlamydia trachomatis [14] = assay: Antimicrobial activity against Chlamydia trachomatis serovar LGV-L2 infected in human HeLa cells at 10 uM measured 44 hrs post infection relative to control; format: functional
Chlamydia trachomatis [15] = assay: Antimicrobial activity against Chlamydia trachomatis serovar LGV-L2 infected in human HeLa cells measured 44 to 48 hrs post infection by DAPI staining-based assay; format: functional, organism-based
Chlamydia trachomatis [16] = assay: Antimicrobial activity against Chlamydia trachomatis serovar D infected in human HeLa cells at 10 uM measured 44 hrs post infection relative to control; format: functional
Chlamydia trachomatis [17] = assay: Antimicrobial activity against Chlamydia trachomatis serovar A infected in human HeLa cells at 10 uM measured 44 hrs post infection relative to control; format: functional

Drug uptake (Chlamydia trachomatis [1]): Active
Drug uptake (Chlamydia trachomatis [2]): Not Active
Drug uptake (Chlamydia trachomatis [4]): Not Active
Structure (SMILES): CC1=CC(C)=[N+]2C1=C(CCc1cc(=O)n3c(c1C1CC1)SCC3C(=O)Nc1cccc(C)c1)c1c(C)cc(C)n1[B-]2(F)F (stereo not given)
Activity (Chlamydia trachomatis [3]): >95%

Drug uptake (Chlamydia trachomatis [1]): Not Active
Drug uptake (HeLa): Not Active
Structure (SMILES): CC1=CC(C)=[N+]2C1=C(C)c1c(C)cc(C)n1[B-]2(F)F

EC50 (Chlamydia trachomatis [7]): 59 nM
EC50 (Chlamydia trachomatis [8]): 58 nM
logD [11]: 4.3
pKa [12]: 2.4
Structure (SMILES): Nc1c(Cc2cccc3ccccc23)c(C2CC2)c2n(c1=O)C(C(=O)Nc1ccccc1)CS2 (stereo not given)
Activity (Chlamydia trachomatis [5]): 0.25 µM
viability at 48 h, 10 µM [6]: 101%
viability at 48 h, 25 µM [9]: 98%
Activity (Escherichia coli): Non-toxic
Activity [10]: Non-toxic
Activity (Candida albicans): Non-toxic

EC50 (Chlamydia trachomatis [7]): 254 nM
logP [13]: 5
EC50 (Chlamydia trachomatis [15]): 1250 nM
Structure (SMILES): O=C(Nc1ccccc1)c1csc2c(C3CC3)c(Cc3cccc4ccccc34)cc(=O)n12
Activity (Chlamydia trachomatis [5]): 2.5 µM
viability at 48 h, 10 µM [6]: 87%
viability at 48 h, 25 µM [9]: 73%
fold change (FC) (Chlamydia trachomatis [14]): >=10000
fold change (FC) (Chlamydia trachomatis [16]): >=10000
fold change (FC) (Chlamydia trachomatis [17]): >=10000
